# Assay outcomes from PubChem.
# CHT block – inhibitors of human choline transporter CHT | CHT-expressing cells, membrane potential dye, choline response; hits give low values | 310,000 compounds, 0.86% hits | B-score at 10 µM | High affinity choline transporter 1 (Homo sapiens), Q9GZV3;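 active = B-score over 3 SD under the library average, and starting fluorescence ratio not unusually high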;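 note: choline stimulus applied at its EC90 after an EC20 pre-addition; B-score computed on integrated fluorescence ratio after choline addition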
# TMEM16A act – TMEM16A chloride channel activators or potentiators, primary screen, cell-based, HTS; B-score at 10 µM; 340,000 compounds, 0.3% hits; HEK293 TMEM16A/YFP-H148Q/I152L, iodide quench fluorescence; hits give low values;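 active = fluorescence-ratio B-score plate-corrected deviation score at least 3 library SD below zero, with starting fluorescence score within 5 deviations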;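 note: channel opened by trigger with iodide after compound preincubation; score built on the fluorescence ratio of max minus min over baseline; more negative score means more quench and so TMEM16A activation or potentiation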
# ANO1 block – TMEM16A chloride channel inhibitors, primary screen, cell-based, HTS. Anoctamin-1 (Mus musculus), Q8BHY3. HEK293 TMEM16A/YFP iodide influx fluorescence, ionomycin. normalized B-score (activity score, 25-100; higher = stronger inhibition) at 10 µM. 310,000 compounds, 1.2% hits. AID 588511, 2011;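 active = ratio plate-corrected score three or more library SD toward inhibition, starting fluorescence score within five deviations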;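 note: score derived from kinetic fluorescence span divided by baseline fluorescence per well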
# IMP-1 inhibitor – IMP-1 metallo-beta-lactamase inhibitors, primary screen, biochemical, epi-absorbance readout, Pseudomonas aeruginosa enzyme | inhibition, % at 5.6 µM | 290,000 compounds, 0.45% hits | purified IMP-1, nitrocefin hydrolysis, epi-absorbance fluorescence;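 active = inhibition above the mean plus 3 SD of all compounds in the same screening run, cut at about 4.5% in these data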;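 note: 0% = IMP-1 with DMSO and 100% = DMSO wells lacking enzyme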
#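 assay system = purified recombinant IMP-1 metallo-beta-lactamase enzyme | schedule = 15 min preincubation plus 25 min reaction at 25 °C | signal = Epi-absorbance fluorescence, 480 nm excitation, 530 nm emission | read-out basis = percent inhibition from optical density relative to buffer-blank wells | controls = IMP-1 with DMSO as 0%, enzyme-free DMSO as 100%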
# VIM-2 inhibitor – VIM-2 metallo-beta-lactamase inhibitors, primary screen, biochemical, epi-absorbance readout, Pseudomonas aeruginosa enzyme; 290,000 compounds, 0.89% hits; AID 1527, 2009; purified VIM-2, nitrocefin hydrolysis, epi-absorbance fluorescence; inhibition, % at 5.6 µM;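 active = inhibition above the mean of all tested compounds plus 3 SD, cutoff set per screening run, cut at about 7.5% in these data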;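 note: red hydrolysis product quenches plate fluorescence so inhibitors raise well fluorescence; 0% = enzyme with DMSO and 100% = DMSO without enzyme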
# CHT allo act – CHT positive allosteric modulators, primary screen, cell-based, membrane potential dye, choline EC20; High affinity choline transporter 1 (Homo sapiens), Q9GZV3; B-score at 10 µM; CHT-expressing cells; hits give high values; LV-AA mutant CHT in HEK293 cells; 310,000 compounds, 0.49% hits;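 active = initial fluorescence not abnormally high and integrated response B-score, plate-corrected, over 3 SD above library mean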
# TMEM16A reconf – TMEM16A chloride channel inhibitors, confirmation, cell-based, re-confirmation; inhibition, % at 10 µM; shares compounds with ANO1 block; HEK293 TMEM16A/YFP-H148Q, iodide quench fluorescence; ionomycin added to raise cell calcium; 2,300 compounds, 39% hits;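 active = mean duplicate percent inhibition, scaled so buffer wells are 0 and the reference blocker 100, over three buffer SD above buffer mean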
# TMEM16A Ca cntr – calcium mobilization in TMEM16A/YFP HEK293 cells, confirmation, counter-screen for TMEM16A inhibitor project | shares compounds with ANO1 block | Fluo4 calcium mobilization | 2,300 compounds, 2% hits | calcium response (% of ionomycin), % at 10 µM | AID 652231, 2013;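 active = duplicate-averaged calcium signal over 20% of the ionomycin maximum, relative to buffer baseline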;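 note: each well's signal is peak minus trough fluorescence divided by its pre-addition baseline; 0% = buffer wells and 100% = ionomycin wells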
# YFP-HEK293 quench – iodide YFP quench changes in parental YFP-HEK293, counter-screen for TMEM16A inhibitor project, cell-based; shares compounds with ANO1 block; ionomycin; YFP ratio F(max-min)/F0 at 10 µM; 2,300 tested, under 10 active; AID 652233, 2013;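 active = yellow fluorescent protein signal ratio exceeding the buffer control mean by over 5 SD of those controls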;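 note: ratio is mean of duplicate wells from kinetic YFP trace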
# ClC-1 rat inh – ClC-1 chloride channel inhibition, selectivity assay for TMEM16A inhibitor project, cell-based, voltage-dependent ClC-1; ratio percent, % at 10 µM; 2,300 tested, under 10 active; CHO ClC-1-YFP, iodide influx fluorescence quench; iodide control reads 0, buffer control 100; shares compounds with ANO1 block;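 active = duplicate-mean ratio percent above the mean of iodide-only control wells, which defines zero, plus 5 of their SD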;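 note: higher percent means stronger block of ClC-1 iodide influx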
# Target sequence (P35524 whole entry, looked up): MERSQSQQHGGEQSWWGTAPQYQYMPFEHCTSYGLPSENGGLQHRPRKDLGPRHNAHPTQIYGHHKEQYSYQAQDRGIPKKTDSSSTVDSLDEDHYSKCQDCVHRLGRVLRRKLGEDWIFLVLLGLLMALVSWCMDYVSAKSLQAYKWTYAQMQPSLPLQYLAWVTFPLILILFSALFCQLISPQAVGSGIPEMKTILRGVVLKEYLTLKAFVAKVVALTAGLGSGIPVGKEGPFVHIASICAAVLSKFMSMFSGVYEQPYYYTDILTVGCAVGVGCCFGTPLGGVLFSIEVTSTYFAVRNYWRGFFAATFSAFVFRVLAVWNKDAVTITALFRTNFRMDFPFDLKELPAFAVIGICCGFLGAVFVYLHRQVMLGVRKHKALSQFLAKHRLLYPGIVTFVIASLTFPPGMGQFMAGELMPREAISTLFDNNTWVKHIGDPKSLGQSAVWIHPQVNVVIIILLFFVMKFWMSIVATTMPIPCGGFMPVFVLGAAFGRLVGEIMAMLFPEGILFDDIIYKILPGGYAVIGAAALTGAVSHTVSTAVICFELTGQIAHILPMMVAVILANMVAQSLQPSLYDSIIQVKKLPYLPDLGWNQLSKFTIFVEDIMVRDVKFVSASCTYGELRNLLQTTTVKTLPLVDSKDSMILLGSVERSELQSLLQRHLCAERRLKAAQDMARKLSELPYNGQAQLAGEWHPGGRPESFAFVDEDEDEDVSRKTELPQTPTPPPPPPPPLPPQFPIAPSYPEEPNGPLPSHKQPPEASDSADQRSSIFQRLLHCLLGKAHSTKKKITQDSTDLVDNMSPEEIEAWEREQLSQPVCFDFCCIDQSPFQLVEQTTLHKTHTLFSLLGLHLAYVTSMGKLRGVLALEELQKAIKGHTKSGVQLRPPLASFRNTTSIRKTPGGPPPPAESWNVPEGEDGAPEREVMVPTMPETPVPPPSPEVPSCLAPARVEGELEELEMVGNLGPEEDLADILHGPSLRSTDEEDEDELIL
# Numbers without * were called inactive; i = inactive; · = no result given. Sampled rows, rich in hits. Any-hit rate of the full collection: about 3.4%.
SMILES,CHT block,TMEM16A act,ANO1 block,IMP-1 inhibitor,VIM-2 inhibitor,CHT allo act,TMEM16A reconf,TMEM16A Ca cntr,YFP-HEK293 quench,ClC-1 rat inh
COc1ccc(-c2cc(C(=O)O)c3c(C)nn(-c4ccccn4)c3n2)cc1,i,·,i,-0.7,-1.2,i,·,·,·,·
Cc1ccc(-c2noc(CN(C(=O)c3cccc(Br)c3)C(C)C)n2)cc1,i,i,i,-6.1,-3.0,i,·,·,·,·
O=C(O)CN(c1ccccc1F)S(=O)(=O)c1ccccc1,i,i,i,-5.3,-4.9,i,i,i,-1.03,-7.5
Nc1c(C(=O)c2ccccc2)sc2nsc(SCCN3CCCC3)c12,i,i,i,1.9,8.3*,i,i,i,-0.963,-12.0
CCN(CC)CCNC(=O)C(=O)Nc1cc2c3c(c1)CCC(=O)N3CCC2,i,i,i,-3.2,-1.6,i,·,·,·,·
S=C(NCc1ccc(Cl)cc1Cl)NC1CCCCC1,i,i,25*,-2.4,-4.2,i,52.5%*,i,-0.976,-16.5
S=C(NCCSCc1ccc(Cl)cc1Cl)Nc1ccccc1,i,i,100*,-2.6,-9.1,i,23.0%*,i,-0.957,-19.0
S=C(NCC1CCCO1)Nc1ccc(Nc2ccccc2)cc1 (configuration not stated),i,i,100*,-3.4,-2.2,i,i,i,-0.841,-8.5
CCC(O)C1CCN(C(=O)c2cc(COc3ccc4ncccc4c3)on2)CC1 (configuration not stated),i,i,100*,-1.0,3.1,i,i,i,-1.05,-20.0
O=C(CN1C(=O)NC2(CCCCCC2)C1=O)NCc1ccccc1Cl,·,i,·,·,·,·,·,·,·,·
C[C@@H]1C=CC(=O)O[C@@H]1c1ccc(Cl)cc1,i,·,i,-4.9,-0.2,i,·,·,·,·
CCCc1cc(=O)oc2cc(OC(C)C(=O)NCCCn3ccnc3)ccc12 (configuration not stated),i,i,i,-0.5,3.9,i,·,·,·,·
CN(C)CCCNc1c(C(=O)O)cnc2c1cnn2C,·,·,·,-1.9,-3.4,·,·,·,·,·
O=C(c1ccccc1)N1CCN(C(=O)c2ccccc2Br)CC1,i,i,i,0.7,3.1,i,·,·,·,·
CCN1C(=O)c2ccccc2S(=O)(=O)c2ccc(C(=O)NCCCN(CC(C)C)CC(C)C)cc21,i,i,i,-3.3,-3.1,i,·,·,·,·
Cc1ccc(S(=O)(=O)N(C)c2ccc3ccccc3c2)cc1,i,i,100*,-2.7,1.1,i,i,i,-0.914,-10.0
CC(C)(C)OC(=O)N1CCN(c2ccc(CNC(=O)c3ccc(Cl)cc3)cc2)CC1,i,i,100*,-4.1,-7.3,i,22.5%*,i,-1.13,-12.0
O=C(NCCCc1ccccc1)C(=O)NCC1OCCN1S(=O)(=O)c1ccc(F)cc1 (configuration not stated),i,i,25*,-1.1,-1.0,i,i,i,-1.01,-7.5
COC(=O)C(C)(C)ONC(=O)Nc1ccccc1Br,i,i,25*,-1.7,0.9,i,i,i,-1.08,-12.5
CCOc1ccc(N=Nc2c(C)noc2C)cc1,i,i,i,-0.3,-1.3,i,·,·,·,·
C=CCOc1ccc2ccccc2c1CNCCCN1CCOCC1,i,i,i,-2.2,-0.3,i,·,·,·,·
Cc1ccc(S(=O)(=O)NCc2ccc(C(=O)NCCc3ccc(S(N)(=O)=O)cc3)cc2)cc1,i,i,i,-0.2,-1.6,i,·,·,·,·
CN(C)c1cc(-c2cccc(C(F)(F)F)c2)oc(=O)c1Cl,i,i,i,·,·,i,·,·,·,·
CCc1c(C)nc2nc(SCc3ccccc3Cl)[nH]n2c1=O,i,i,100*,-1.4,-2.1,i,26.0%*,33.5%*,-1.01,-29.0
Clc1ccc(CN2CCN(c3ncccn3)CC2)cc1,i,i,i,1.1,-0.1,i,·,·,·,·
SMILES,CHT block,TMEM16A act,ANO1 block,IMP-1 inhibitor,VIM-2 inhibitor,CHT allo act,TMEM16A reconf,TMEM16A Ca cntr,YFP-HEK293 quench,ClC-1 rat inh
CCOc1cc(C(c2c(O)nc(SC)[nH]c2=O)c2c(O)nc(SC)[nH]c2=O)ccc1O,i,i,i,·,·,i,·,·,·,·
COc1ccc(C)cc1N(CC(=O)O)S(=O)(=O)c1ccc(C)cc1,i,i,i,-3.6,-4.0,i,i,i,-0.632,-5.5
COc1ccccc1CN1CC(C(=O)N(C)Cc2[nH]c3ccccc3c2C)CCC1=O (configuration not stated),i,i,i,-0.9,-1.1,i,·,·,·,·
COc1cc(C)c(C(=O)Oc2cc(C)c(C(=O)O)c(O)c2)c(O)c1,i,i,100*,·,·,i,17.5%*,i,-0.942,-7.5
Oc1ccc2nnc3c(Br)cnn3c2c1,i,i,i,3.3,7.2,i,i,i,-0.941,-6.0
COc1ccc(CCNC(=O)N2c3ccccc3Sc3ccccc32)cc1,i,i,100*,-0.5,-1.2,i,53.0%*,i,-0.871,-14.0
Cn1ncc2c(N3CCN(c4ccc(Cl)c(Cl)c4)CC3)ncnc21,i,i,25*,-3.5,-2.3,i,i,i,-1.08,-16.5
COc1ccc(C(=O)C2CCN(CC(=O)Nc3ccccc3F)CC2)cc1,i,i,25*,-1.2,-2.4,i,i,i,-0.905,-4.0
CCC(C)Oc1nc(C)cc(C)c1S(=O)(=O)c1ccccc1C (configuration not stated),i,i,100*,-1.1,-2.1,i,i,i,-0.623,-13.0
